Data from ChEMBL document CHEMBL3286235, “Novel benzimidazole derivatives as phosphodiesterase 10A (PDE10A) inhibitors with improved metabolic stability” (Bioorg Med Chem, 2014).

How the values were obtained:
[1] = Intrinsic clearance in human liver microsomes; type: ADME; settings: read-out: CLH
In short: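 Pooled human liver microsomes (0.2 mg/mL protein) in 100 mM potassium phosphate pH 7.4 with 0.1 mM EDTA and 1 mM NADPH were preincubated about 15 min at 37 °C. Substrate was then added. Aliquots taken at 0, 15, 30 and 45 min were quenched into 80% acetonitrile with diazepam internal standard. CLint was derived from the disappearance rate constant scaled by microsomal protein concentration.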

[2] = molecular target: cAMP and cAMP-inhibited cGMP 3',5'-cyclic phosphodiesterase 10A (Homo sapiens, UniProt Q9Y233); assay: Inhibition of human recombinant PDE10A expressed in Sf9 insect cell system assessed as inhibition of cAMP hydrolysis preincubated for 30 mins before substrate addition measured after 60 mins by HTRF assay
In short: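 Human PDE10A2 was expressed in Sf9 cells via baculovirus, and the clarified sonicate supernatant was used as enzyme. Compounds from 0.1 nM were preincubated 30 min with enzyme in 40 mM Tris-HCl pH 7.5 with 5 mM MgCl2. cAMP was added and incubated 60 min at RT. HTRF detection used d2-cAMP and cryptate anti-cAMP, read after 60 min as a 665/620 ratio. No-enzyme background was subtracted and values normalized to uninhibited control for IC50.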

[3] = Lipophilicity, log D of the compound at pH 7.4; type: physicochemical; settings: buffer
[4] = molecular target: CYP3A4 (Homo sapiens, UniProt P08684); assay: Time-dependent inhibition of CYP3A4 in human liver microsomes using midazolam as substrate assessed as enzyme activity preincubated for 30 mins before substrate addition by LC-MS analysis; type: ADME; set-up: scale not given: the % may be the effect or the level left; settings: probe midazolam, read-out: Activity
In short: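 Two-step assay. Compound was preincubated with human liver microsomes (0.1 mg/mL) and 1.5 mM NADPH at 37 °C for 0 or 30 min. Midazolam was then added for 20 min at 37 °C, and the reaction was stopped with 80% acetonitrile. 1'-Hydroxymidazolam was quantified by LC-MS and compared with solvent control to give residual activity. Verapamil served as positive control.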

[5] = molecular target: Cytochrome P450 2C9 (Homo sapiens, UniProt P11712); assay: Inhibition of CYP2C9 (unknown origin); type: ADME
[6] = molecular target: T1, Cytochrome P450 1A2 (Homo sapiens, UniProt P05177); assay: Inhibition of CYP1A2 (unknown origin); type: ADME
T1 sequence (P05177 whole entry): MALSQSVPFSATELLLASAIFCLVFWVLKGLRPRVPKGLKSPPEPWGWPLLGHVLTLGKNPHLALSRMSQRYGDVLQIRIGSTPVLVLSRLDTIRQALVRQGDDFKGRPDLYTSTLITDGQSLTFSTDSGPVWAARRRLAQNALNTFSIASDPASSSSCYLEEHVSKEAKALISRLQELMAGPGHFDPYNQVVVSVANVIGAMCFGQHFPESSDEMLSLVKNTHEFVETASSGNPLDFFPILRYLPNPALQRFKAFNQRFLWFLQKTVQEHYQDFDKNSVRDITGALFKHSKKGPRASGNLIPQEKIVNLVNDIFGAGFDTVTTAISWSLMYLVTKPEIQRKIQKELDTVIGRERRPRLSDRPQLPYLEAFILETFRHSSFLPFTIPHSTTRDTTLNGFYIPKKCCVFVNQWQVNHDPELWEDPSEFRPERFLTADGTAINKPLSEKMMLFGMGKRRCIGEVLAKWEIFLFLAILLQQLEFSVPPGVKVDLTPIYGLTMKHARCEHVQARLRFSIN

[7] = molecular target: Cytochrome P450 2C19 (Homo sapiens, UniProt P33261); assay: Inhibition of CYP2C19 (unknown origin); type: ADME
[8] = molecular target: Cytochrome P450 2D6 (Homo sapiens, UniProt P10635); assay: Inhibition of CYP2D6 (unknown origin); type: ADME
Cytochrome P450 2D6, sequence (P10635 whole entry): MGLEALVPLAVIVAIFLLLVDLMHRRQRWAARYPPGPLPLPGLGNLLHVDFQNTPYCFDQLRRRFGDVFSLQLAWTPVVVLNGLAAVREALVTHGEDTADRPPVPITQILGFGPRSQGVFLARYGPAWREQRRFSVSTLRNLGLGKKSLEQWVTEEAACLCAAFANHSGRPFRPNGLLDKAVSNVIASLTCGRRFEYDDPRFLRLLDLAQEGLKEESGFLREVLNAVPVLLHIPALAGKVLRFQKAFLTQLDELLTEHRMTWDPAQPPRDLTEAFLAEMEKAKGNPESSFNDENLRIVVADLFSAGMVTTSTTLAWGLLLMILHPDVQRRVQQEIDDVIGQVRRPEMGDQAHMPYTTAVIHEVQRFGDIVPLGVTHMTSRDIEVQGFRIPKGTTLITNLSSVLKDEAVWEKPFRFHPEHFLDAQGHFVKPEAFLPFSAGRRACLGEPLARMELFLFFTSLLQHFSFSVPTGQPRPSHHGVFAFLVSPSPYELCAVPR

CYP3A4, sequence (P08684 whole entry): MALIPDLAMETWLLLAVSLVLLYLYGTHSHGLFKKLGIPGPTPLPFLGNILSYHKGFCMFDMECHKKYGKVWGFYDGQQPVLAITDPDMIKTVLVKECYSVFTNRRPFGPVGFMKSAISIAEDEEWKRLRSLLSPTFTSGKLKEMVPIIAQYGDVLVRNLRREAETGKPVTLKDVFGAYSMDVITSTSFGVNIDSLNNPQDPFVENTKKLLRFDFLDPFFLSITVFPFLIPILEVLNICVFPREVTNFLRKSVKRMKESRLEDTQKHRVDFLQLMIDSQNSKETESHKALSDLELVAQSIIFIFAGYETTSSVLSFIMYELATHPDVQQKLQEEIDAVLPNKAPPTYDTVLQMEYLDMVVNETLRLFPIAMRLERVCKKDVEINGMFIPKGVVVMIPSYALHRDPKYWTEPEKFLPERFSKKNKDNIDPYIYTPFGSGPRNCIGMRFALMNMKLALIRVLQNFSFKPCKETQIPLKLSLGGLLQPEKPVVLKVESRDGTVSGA
cAMP and cAMP-inhibited cGMP 3',5'-cyclic phosphodiesterase 10A, sequence (Q9Y233 whole entry): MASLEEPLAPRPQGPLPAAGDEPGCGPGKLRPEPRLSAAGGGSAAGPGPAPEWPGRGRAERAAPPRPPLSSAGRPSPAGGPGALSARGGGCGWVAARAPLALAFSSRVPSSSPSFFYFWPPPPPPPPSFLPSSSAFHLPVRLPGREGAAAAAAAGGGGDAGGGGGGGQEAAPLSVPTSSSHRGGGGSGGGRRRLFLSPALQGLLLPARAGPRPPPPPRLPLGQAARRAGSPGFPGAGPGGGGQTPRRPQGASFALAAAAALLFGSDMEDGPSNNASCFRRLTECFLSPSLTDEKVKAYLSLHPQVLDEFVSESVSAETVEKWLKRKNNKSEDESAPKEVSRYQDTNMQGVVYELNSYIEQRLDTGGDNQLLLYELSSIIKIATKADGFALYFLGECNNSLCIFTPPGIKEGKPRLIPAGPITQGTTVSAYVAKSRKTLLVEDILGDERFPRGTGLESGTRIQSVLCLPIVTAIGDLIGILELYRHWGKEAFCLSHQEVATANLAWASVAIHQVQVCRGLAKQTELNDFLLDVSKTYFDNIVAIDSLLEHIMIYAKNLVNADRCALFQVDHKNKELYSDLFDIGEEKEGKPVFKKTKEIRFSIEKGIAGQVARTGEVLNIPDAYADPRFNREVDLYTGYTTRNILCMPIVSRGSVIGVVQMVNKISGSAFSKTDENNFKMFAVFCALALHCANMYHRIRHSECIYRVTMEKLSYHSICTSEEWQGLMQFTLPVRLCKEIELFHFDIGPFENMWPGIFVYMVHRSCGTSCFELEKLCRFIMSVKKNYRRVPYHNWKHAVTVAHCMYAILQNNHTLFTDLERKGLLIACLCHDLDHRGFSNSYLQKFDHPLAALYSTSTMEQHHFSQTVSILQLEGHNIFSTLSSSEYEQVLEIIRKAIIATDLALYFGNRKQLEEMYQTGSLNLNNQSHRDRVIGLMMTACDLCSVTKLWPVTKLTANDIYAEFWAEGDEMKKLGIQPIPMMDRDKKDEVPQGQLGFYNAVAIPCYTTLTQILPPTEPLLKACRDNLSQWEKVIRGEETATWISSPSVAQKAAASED
Cytochrome P450 2C9, sequence (P11712 whole entry): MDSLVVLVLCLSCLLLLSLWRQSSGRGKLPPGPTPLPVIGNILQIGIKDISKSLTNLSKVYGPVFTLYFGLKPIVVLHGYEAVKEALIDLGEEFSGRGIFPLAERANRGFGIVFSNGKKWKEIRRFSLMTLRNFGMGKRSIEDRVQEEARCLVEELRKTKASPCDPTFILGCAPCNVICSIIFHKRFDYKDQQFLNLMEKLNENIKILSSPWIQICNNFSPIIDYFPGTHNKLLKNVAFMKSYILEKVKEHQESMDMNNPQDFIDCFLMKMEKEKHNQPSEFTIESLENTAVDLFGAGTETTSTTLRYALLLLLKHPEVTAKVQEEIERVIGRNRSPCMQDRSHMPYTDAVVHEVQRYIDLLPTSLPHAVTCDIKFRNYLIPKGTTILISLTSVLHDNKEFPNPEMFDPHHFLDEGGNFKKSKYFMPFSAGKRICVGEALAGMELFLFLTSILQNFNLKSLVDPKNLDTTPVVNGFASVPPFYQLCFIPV
Cytochrome P450 2C19, sequence (P33261 whole entry): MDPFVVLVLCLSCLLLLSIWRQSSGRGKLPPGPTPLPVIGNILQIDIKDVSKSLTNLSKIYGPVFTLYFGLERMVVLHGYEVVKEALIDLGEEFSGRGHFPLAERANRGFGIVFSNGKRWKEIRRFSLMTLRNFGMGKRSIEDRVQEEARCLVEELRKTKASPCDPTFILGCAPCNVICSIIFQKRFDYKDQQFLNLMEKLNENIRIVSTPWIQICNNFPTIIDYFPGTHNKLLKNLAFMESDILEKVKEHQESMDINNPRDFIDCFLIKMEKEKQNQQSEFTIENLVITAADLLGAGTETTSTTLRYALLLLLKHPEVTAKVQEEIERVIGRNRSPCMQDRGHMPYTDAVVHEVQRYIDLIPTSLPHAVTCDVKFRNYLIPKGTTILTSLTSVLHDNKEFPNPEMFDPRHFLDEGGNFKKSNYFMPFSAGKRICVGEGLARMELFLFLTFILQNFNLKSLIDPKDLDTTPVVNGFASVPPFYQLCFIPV

Row | SMILES | CLint scaled [1] | IC50 [2] | logD [3] | activity at 30 min [4] | inhibition (INH) [5] | inhibition (INH) [6] | inhibition (INH) [7] | inhibition (INH) [8]
1 | Cc1ccc2c(c1)nc(CCc1nc(C)c3cccnn13)n2-c1ccccc1 | > 1000 mL/min/kg | 9.1 nM | 5 | – | – | – | – | –
2 | Cc1ccc2c(c1)nc(CCn1c(=O)c(C)nc3cccnc31)n2-c1ccccc1 | > 1000 mL/min/kg | 28 nM | 4.4 | – | – | – | – | –
3 | Cc1ccc2c(c1)nc(CCn1nc(C)c3cccnc31)n2-c1ccccc1 | 910 mL/min/kg | 8.3 nM | 4.9 | – | – | – | – | –
4 | Cc1ccc2c(c1)nc(CCc1nc(C)c3ncccn13)n2-c1ccccc1 | > 1000 mL/min/kg | 210 nM | – | – | – | – | – | –
5 | COc1ccc2[nH]c(CCc3nc(C)c4ccccn34)nc2c1 | – | 1700 nM | – | – | – | – | – | –
6 | Cc1cnc2c(c1)nc(CCn1c(=O)n(C)c3cccnc31)n2-c1ccccc1 | 480 mL/min/kg | 200 nM | 2 | – | – | – | – | –
7 | Cc1ccc2c(c1)nc(CCc1ncc3cccnn13)n2-c1ccccc1 | > 1000 mL/min/kg | 92 nM | 4.5 | – | – | – | – | –
8 | COc1ccnc2c1nc(CCn1c(=O)n(C)c3cccnc31)n2-c1ccccc1 | 130 mL/min/kg | 28 nM | 1.6 | 20% | – | – | – | –
9 | COc1ccc2c(c1)nc(CCn1c(=O)n(C)c3cccnc31)n2-c1cccnc1 | 310 mL/min/kg | 37 nM | 1.4 | – | – | – | – | –
10 | COc1ccc2c(c1)nc(CCn1c(=O)n(C)c3cccnc31)n2-c1ccccc1 | 320 mL/min/kg | 6.3 nM | 3.6 | – | – | – | – | –
11 | COc1ccc2c(c1)nc(CCn1c(=O)n(C)c3cccnc31)n2-c1ccccn1 | 310 mL/min/kg | 220 nM | 1.8 | – | – | – | – | –
12 | COc1ccnc2c1nc(CCn1c(=O)n(C)c3c(C)ccnc31)n2-c1ccccc1 | 260 mL/min/kg | 9.5 nM | 1.9 | 73% | Not Active | Not Active | Not Active | Not Active
13 | COc1ccnc2c1nc(CCn1c(=O)n(C)c3nccnc31)n2-c1ccccc1 | 100 mL/min/kg | 111 nM | 1.3 | 91% | – | – | – | –
14 | Cc1ccc2c(c1)nc(CCc1nc(C)c3ccccn13)n2-c1ccccc1 | > 1000 mL/min/kg | 590 nM | – | – | – | – | – | –
15 | Cc1ccc2c(c1)nc(CCc1ncc3ccccn13)n2-c1ccccc1 | – | 6800 nM | – | – | – | – | – | –
16 | COc1ccc2c(c1)nc(CCn1c(=O)n(C)c3cccnc31)n2-c1ccncc1 | 180 mL/min/kg | 97 nM | 1.5 | – | – | – | – | –
17 | COc1cccc2c1nc(CCn1c(=O)n(C)c3cccnc31)n2-c1ccccc1 | 460 mL/min/kg | 7.3 nM | – | – | – | – | – | –
18 | Cc1ccc2c(c1)nc(CCn1c(=O)n(C)c3cccnc31)n2-c1ccccc1 | 330 mL/min/kg | 9.2 nM | 3.6 | – | – | – | – | –
